Active and inactive are the calls of the source. No cut-off for these calls is given here.
Experiments:
[1] = tested on: L929; assay: Cytotoxicity against mouse L929 cells assessed as reduction in cell viability at 1 to 100 uM measured after 72 hrs; format: cell-based; conditions: l929, 72 h, dose 1-100 µM
[2] = tested on: L929; assay: Cytotoxicity against mouse L929 cells assessed as reduction in cell viability at 100 uM; format: cell-based; conditions: l929, 100 µM
[3] = Cytotoxicity against human HEK293T/17 cells assessed as reduction in cell viability incubated for 24 hrs by MTT assay; format: cell-based; conditions: hek293t/17, 24 h
Method in brief: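 HEK 293T/17 cultures were exposed to drug for 24 h and viability was read by standard MTT. Doses came from serial dilution in medium, top dose 100 μM. Controls were medium only, a DMSO vehicle at its highest level (0.1% in medium before adding to cells), and H2O2 as a toxic control. Runs were in quadruplicate (N = 4), reported as mean with SD and compared to 0 μM by two-tailed P.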

[4] = tested on: Mesenchymal stem cells; assay: Cytotoxicity against human Mesenchymal stem cells expressing human PPARdelta assessed as morphological changes at 50 uM by microscopy analysis; format: cell-based
[5] = target: T1, Peroxisome proliferator-activated receptor alpha (Homo sapiens, UniProt Q07869); assay: Agonist activity at human PPARalpha transfected in COS-7 cells assessed luciferase activity measured after 24 hrs by cell based luciferase transactivation assay
T1 sequence (Q07869 whole entry): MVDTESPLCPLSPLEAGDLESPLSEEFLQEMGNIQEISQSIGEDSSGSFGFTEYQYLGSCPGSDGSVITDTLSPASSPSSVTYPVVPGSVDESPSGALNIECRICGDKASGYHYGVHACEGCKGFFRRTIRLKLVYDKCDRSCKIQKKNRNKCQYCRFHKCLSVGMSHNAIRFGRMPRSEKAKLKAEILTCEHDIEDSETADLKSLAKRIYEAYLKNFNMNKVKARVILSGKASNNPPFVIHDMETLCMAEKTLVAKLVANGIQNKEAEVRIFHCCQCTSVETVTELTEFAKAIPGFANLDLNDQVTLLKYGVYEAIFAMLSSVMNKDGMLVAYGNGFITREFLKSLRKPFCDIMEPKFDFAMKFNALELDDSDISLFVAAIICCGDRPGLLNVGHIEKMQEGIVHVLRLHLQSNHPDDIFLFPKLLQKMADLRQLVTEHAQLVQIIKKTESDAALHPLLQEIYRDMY
Method in brief: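 Transient transfection of COS-7 cells with human PPARα, PPARγ or PPARδ plus luciferase reporter; constitutive Renilla luciferase also read. Three or more independent experiments in triplicate (N ≥ 9).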

[6] = target: T2, Peroxisome proliferator-activated receptor gamma (Homo sapiens, UniProt P37231); assay: Agonist activity at human PPARgamma transfected in COS-7 cells assessed luciferase activity measured after 24 hrs by cell based luciferase transactivation assay
T2 sequence (P37231 whole entry): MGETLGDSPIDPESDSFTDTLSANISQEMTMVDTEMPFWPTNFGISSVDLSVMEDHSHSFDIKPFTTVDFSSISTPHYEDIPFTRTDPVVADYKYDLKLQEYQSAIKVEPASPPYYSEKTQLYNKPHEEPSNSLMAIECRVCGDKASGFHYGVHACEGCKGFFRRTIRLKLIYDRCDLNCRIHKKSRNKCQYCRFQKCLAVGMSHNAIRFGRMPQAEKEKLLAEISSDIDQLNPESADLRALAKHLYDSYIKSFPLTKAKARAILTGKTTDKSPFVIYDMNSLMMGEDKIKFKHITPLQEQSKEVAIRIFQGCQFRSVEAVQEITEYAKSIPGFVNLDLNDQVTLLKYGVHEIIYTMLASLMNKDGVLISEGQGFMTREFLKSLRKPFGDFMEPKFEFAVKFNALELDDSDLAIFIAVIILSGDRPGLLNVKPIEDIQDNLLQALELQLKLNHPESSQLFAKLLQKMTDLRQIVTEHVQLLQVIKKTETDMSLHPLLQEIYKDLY

[7] = tested on: Mus musculus; assay: Antiosteoporotic activity against OVX-induced bone loss C57BL/6 mouse model assessed as increase in trabecular bone density at 10 mg/kg, po for 6 weeks by microcomputed tomography method relative to sham treated control; format: functional, organism-based
Method in brief: (§1)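 Female C57BL/6 mice ovariectomized at 12 weeks of age; sham-operated group kept ovaries intact. After recovery, daily oral gavage of compound or vehicle for 6 weeks, sacrifice at 22 weeks of age. Distal femur trabecular structure analysed by micro-computed tomography, including bone volume/total volume, compared with sham mice; GW0742 as positive control.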

[8] = target: T3, Peroxisome proliferator-activated receptor alpha (Homo sapiens) (UniProt Q07869); assay: Agonist activity at human PPARalpha transfected in COS-7 cells assessed maximum luciferase activity measured after 24 hrs by cell based luciferase transactivation assay relative to gemfibrozil; conditions: filed as agonist
T3 sequence (whole entry): T1 sequence (Q07869 whole entry)
Method in brief: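 Transient transfection of COS-7 cells with human PPARα, PPARγ or PPARδ plus luciferase reporter; constitutive Renilla luciferase also read. […] Three or more independent experiments in triplicate (N ≥ 9).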

[9] = Cytotoxicity against human HEK293T/17 cells assessed as reduction in cell viability at 10 to 100 uM measured after 72 hrs by MTT assay; format: cell-based; conditions: hek293t/17, 72 h, dose 10-100 µM
Method in brief: (§2)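 HEK 293T/17 cultures exposed to agent for 24 h or 72 h; viability by MTT. Controls: H2O2 (toxic positive), plain medium, vehicle at 0.1% DMSO corresponding to the 100 μM dose; doses by serial dilution in medium. Quadruplicate (N = 4), mean with SD; two-tailed P versus 0 μM. Viability <70% taken as relevant to human toxicity.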

[10] = tested on: Mesenchymal stem cells; assay: Induction of adipogenesis differentiation in human Mesenchymal stem cells at 1 uM incubated for 21 days by […] staining-based microscopic analysis; format: functional, cell-based; conditions: time 21.0 day
[11] = tested on: Mesenchymal stem cells; assay: Induction of adipogenesis differentiation in human Mesenchymal stem cells at 10 uM incubated for 21 days by […] staining-based microscopic analysis; format: functional, cell-based; conditions: time 21.0 day
[12] = tested on: Mesenchymal stem cells; assay: Induction of osteogenesis differentiation in human Mesenchymal stem cells at 1 uM incubated for 21 days by Alizarin Red S staining-based microscopic analysis; format: functional, cell-based; conditions: time 21.0 day
[13] = tested on: Mesenchymal stem cells; assay: Induction of osteogenesis differentiation in human Mesenchymal stem cells at 10 uM incubated for 21 days by Alizarin Red S staining-based microscopic analysis; format: functional, cell-based; conditions: time 21.0 day
[14] = Toxicity in OVX-induced bone loss C57BL/6 mouse model assessed as change in body weight at 10 mg/kg, po for 6 weeks; format: organism-based; conditions: in vivo, 1008 h
Method in brief: (§3)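 OVX C57BL/6 females (surgery at 12 weeks, sham controls) dosed daily by oral gavage for 6 weeks. Gross toxicity monitored during dosing as weight, behaviour, eating and other habits versus controls.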

[15] = tested on: Mus musculus; assay: Antiosteoporotic activity against OVX-induced bone loss C57BL/6 mouse model assessed as increase in ratio of bone volume to total volume at 10 mg/kg, po for 6 weeks by microcomputed tomography method relative to sham treated control; format: functional, organism-based; method in brief: as §1
[16] = Toxicity in OVX-induced bone loss C57BL/6 mouse model assessed as change in behaviour at 10 mg/kg, po for 6 weeks; format: organism-based; conditions: in vivo, 1008 h; method in brief: as §3
[17] = target: T4, Peroxisome proliferator-activated receptor delta (Homo sapiens, UniProt Q03181); assay: Agonist activity at human PPARdelta transfected in COS-7 cells assessed luciferase activity measured after 24 hrs by cell based luciferase transactivation assay
T4 sequence (Q03181 whole entry): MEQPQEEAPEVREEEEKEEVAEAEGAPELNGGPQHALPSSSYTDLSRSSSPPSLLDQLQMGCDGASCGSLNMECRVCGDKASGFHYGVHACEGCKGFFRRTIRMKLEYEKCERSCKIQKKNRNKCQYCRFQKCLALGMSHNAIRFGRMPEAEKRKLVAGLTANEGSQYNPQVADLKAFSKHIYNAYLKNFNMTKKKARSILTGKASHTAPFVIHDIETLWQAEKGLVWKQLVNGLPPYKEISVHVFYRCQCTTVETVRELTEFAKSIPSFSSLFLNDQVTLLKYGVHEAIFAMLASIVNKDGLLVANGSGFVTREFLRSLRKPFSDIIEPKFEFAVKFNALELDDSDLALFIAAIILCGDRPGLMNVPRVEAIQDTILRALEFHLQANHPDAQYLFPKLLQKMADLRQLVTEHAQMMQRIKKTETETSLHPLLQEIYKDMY

[18] = tested on: Mesenchymal stem cells; assay: Induction of adipogenesis differentiation in human Mesenchymal stem cells at 20 uM incubated for 21 days by […] staining-based microscopic analysis; format: functional, cell-based; conditions: time 21.0 day
[19] = Toxicity in OVX-induced bone loss C57BL/6 mouse model assessed as change in eating at 10 mg/kg, po for 6 weeks; format: organism-based; conditions: in vivo, 1008 h; method in brief: as §3
[20] = tested on: Mesenchymal stem cells; assay: Induction of osteogenesis differentiation in human Mesenchymal stem cells at 20 uM incubated for 21 days by Alizarin Red S staining-based microscopic analysis; format: functional, cell-based; conditions: time 21.0 day
[21] = Glutathione reactivity at pH 7.4 assessed as compound remaining measured after 24 hrs by LC-MS/MS method; format: physicochemical; conditions: pH 7.4, 24 h
Method in brief: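 Substrate incubated in triplicate with 10-fold excess glutathione in pH 7.4 phosphate buffer containing 50% methanol at 25 °C for up to 24 h. Substrate loss followed at several time points by LC-MS/MS, which also confirmed the structure of glutathione conjugates.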

[22] = tested on: Mus musculus; assay: Antiosteoporotic activity against OVX-induced bone loss C57BL/6 mouse model assessed as increase in microarchitectures at 10 mg/kg, po for 6 weeks by microcomputed tomography method relative to sham treated control; format: functional, organism-based; method in brief: as §1
[23] = tested on: PPARdelta (human, expressed in COS-7 cells); assay: Cell toxicity index, ratio of CT50 to EC50 for agonist activity at human PPARdelta expressed in COS-7 cells; conditions: monkey
[24] = tested on: COS-7 (Chlorocebus aethiops); assay: Cytotoxicity against COS-7 cells expressing human PPARdelta assessed as morphological changes at lower concentration by microscopy analysis; conditions: monkey
[25] = Cytotoxicity against human HEK293T/17 cells assessed as reduction in cell viability at 10 to 100 uM measured after 24 hrs by MTT assay; format: cell-based; conditions: hek293t/17, 24 h, dose 10-100 µM; method in brief: as §2

| SMILES | Activity [1] | Activity [2] | Activity [4] | EC50 ([5]; read-out: EC50) | EC50 ([6]; read-out: EC50) | Activity [7] | Emax [8] | Activity [9] | Activity [10] | Activity [11] | Activity [12] | Activity [13] | Activity [14] | Activity [15] | Activity [16] | EC50 [17] | Activity [18] | Activity [19] | Activity [20] | Stability [21] | other results |
| --- | --- | --- | --- | --- | --- | --- | --- | --- | --- | --- | --- | --- | --- | --- | --- | --- | --- | --- | --- | --- | --- |
| Cc1cc(SCc2sc(-c3ccc(C(F)(F)F)c(F)c3)nc2C)ccc1OCC(=O)O | Toxic | Toxic | Toxic | 2500 nM | 9530 nM | Active | > 108% | Toxic | inactive | inactive | Active | Active | – | – | – | – | – | – | – | – | Activity [3]: Toxic |
| Cc1nc(-c2ccc(C(F)(F)F)c(F)c2)sc1COc1ccc(/C=C/C(=O)O)cc1 | – | – | – | 51300 nM | 13200 nM | Active | 346% | – | inactive | Active | Active | Active | Toxic | Active | Toxic | 95.9 nM | inactive | Toxic | Active | Stable | – |
| Cc1nc(-c2ccc(C(F)(F)F)c(F)c2)sc1CSc1ccc(/C=C/C(=O)O)cc1 | Toxic | Toxic | – | 915 nM | 1300 nM | – | 163% | Toxic | inactive | inactive | Active | Active | Toxic | Active | Toxic | 134 nM | inactive | Toxic | Active | Stable | Activity [22]: Active; selectivity ratio [23]: 1350 |
| Cc1nc(-c2ccc(C(F)(F)F)cc2)sc1CN(C)c1ccc(/C=C/C(=O)O)cc1 | – | – | Toxic | 947 nM | 24700 nM | Active | 44% | – | inactive | Active | Active | Active | Toxic | Active | Toxic | 199 nM | Active | Toxic | Active | Stable | Activity [22]: Active; Activity [24]: Non-Toxic |
| Cc1cc(N(C)Cc2sc(-c3ccc(C(F)(F)F)cc3)nc2C)ccc1/C=C/C(=O)O | Toxic | Non-Toxic | Toxic | – | – | Active | – | Toxic | inactive | inactive | Active | Active | Toxic | Active | Toxic | 335 nM | inactive | Toxic | Active | Stable | Activity [22]: Active; Activity [24]: Non-Toxic; Activity [25]: Toxic; EC50 ([5]; cos-7): Not Active; EC50 ([6]; cos-7): Not Active; selectivity ratio [23]: 250 |
| Cc1nc(-c2ccc(C(F)(F)F)cc2)sc1COc1ccc(/C=C/C(=O)O)cc1 | – | – | Toxic | 2230 nM | – | – | 135% | – | Active | – | Active | – | – | – | – | 274 nM | – | – | – | – | Activity [24]: Non-Toxic; EC50 ([6]; cos-7): Not Active |
